Where a name gives a salt, the structure may show the parent alone. Calls of active or inactive are those of the source. The calls are words filed in the database; no cut-off is given here.
What was measured:
KB = experiment: Anticancer activity against human KB cells after 48 hrs by SRB assay; type: functional
Summary of the method: (§1)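 Grown in RPMI 1640 with 10% FBS and 2 mM L-glutamine at 37 °C, 5% CO2. Seeded at densities set by doubling time, then preincubated 24 h. Continuous 48 h drug exposure at four concentrations (0.1, 1, 10, 100), triplicate wells. Fixed with cold TCA (final 10%) at 4 °C, 60 min. Stained with 0.4% SRB in 1% acetic acid, eluted with 10 mM Tris base, read at 540/690 nm. Percent growth versus control wells.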

A2780 = experiment: Anticancer activity against human A2780 cells after 48 hrs by SRB assay; type: functional; settings: A2780, 48 h; summary of the method: as §1
SiHa = experiment: Anticancer activity against human SiHa cells after 48 hrs by SRB assay; type: functional
Summary of the method: (§2)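 Cells grown in RPMI 1640 with 10% FBS and 2 mM L-glutamine, plated at densities set by doubling time, and preincubated 24 h at 37 °C, 5% CO2. Compounds were tested at four concentrations (0.1, 1, 10, 100) in triplicate wells with 48 h continuous exposure. Cells were fixed with cold TCA (10% final, 60 min, 4 °C) and stained with 0.4% SRB in 1% acetic acid (20 min, RT). Dye was eluted with 10 mM Trizma base and read at 540 nm (690 nm reference). Percent growth is relative to control wells, plate by plate.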

ZR-75-1 = experiment: Anticancer activity against human ZR-75-1 cells after 48 hrs by SRB assay; type: functional; settings: ZR-75-1, 48 h; summary of the method: as §2
A-375 [1] = experiment: Cell cycle arrest in human A375 cells assessed as accumulation at G2/M phase at 4 uM after 24 hrs using propidium iodide staining by FACS; type: functional
Summary of the method: (§3)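 Treated A375 cells (24 h) were harvested with trypsin-EDTA and fixed in ice-cold 70% ethanol (4 °C, 30 min). After a PBS wash, they were incubated with 1 mg/mL RNase A (37 °C, 30 min) and stained with propidium iodide solution containing trisodium citrate and Triton X-100. DNA content was measured by flow cytometry on 20,000 events. Controls were DMSO-treated.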

A-375 [2] = experiment: Induction of apoptosis in human A375 cells assessed as increase in PPAR protein level at 4 uM after 24 hrs by Western blotting; type: functional, cell-based
Summary of the method: (§4)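 A375 cells were treated for 24 h and lysed in ice-cold RIPA buffer (1% NP-40, 0.5% deoxycholate, 0.1% SDS, protease inhibitors). Protein was quantified by Bradford assay, and 30 µg/lane was run on 12% SDS-PAGE and transferred to PVDF. Membranes were blocked 2 h at RT in TBST with 5% blocker, incubated with primary antibody overnight at 4 °C, then with HRP secondary (1:2000, 1 h, RT). Detection was by chemiluminescence, with β-actin as loading control.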

A-375 [3] = experiment: Induction of apoptosis in human A375 cells assessed as reduction in CDK2 protein level at 4 uM after 24 hrs by Western blotting; type: functional, cell-based; summary of the method: as §4
A-375 [4] = experiment: Induction of apoptosis in human A375 cells assessed as caspase3 activation at 4 uM after 24 hrs by fluorimetry; type: functional, cell-based
Summary of the method: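 Caspase-3 activity was measured by a fluorometric assay on lysates of treated and untreated A375 cells.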

A-375 [5] = experiment: Cell cycle arrest in human A375 cells assessed as accumulation at G0/G1 phase at 4 uM after 24 hrs using propidium iodide staining by FACS; type: functional; summary of the method: as §3
A-375 [6] = experiment: Cell cycle arrest in human A375 cells assessed as accumulation at S phase at 4 uM after 24 hrs using propidium iodide staining by FACS; type: functional; summary of the method: as §3

| Structure (SMILES) | GI50 (KB) [nM] | GI50 (A2780) [nM] | GI50 (SiHa) [nM] | GI50 (ZR-75-1) [nM] | Activity (A-375 [1]) [%] | Activity (A-375 [2]) | Activity (A-375 [3]) | Activity (A-375 [4]) | Activity (A-375 [5]) [%] | Activity (A-375 [6]) [%] |
| --- | --- | --- | --- | --- | --- | --- | --- | --- | --- | --- |
| COc1cc2c(cc1OCCCOc1c(OC)cc(-c3cc(-c4cc(OC)c(OC)c(OC)c4)on3)cc1OC)N=C[C@@H]1CCCN1C2=O | 150 | 130 | 150 | 180 | – | – | – | – | – | – |
| COc1cccc2c1C(=O)c1c(O)c3c(c(O)c1C2=O)C[C@@](O)(C(=O)CO)C[C@@H]3O[C@H]1C[C@H](N)[C@H](O)[C@H](C)O1 [DOXORUBICIN HYDROCHLORIDE] | 160 | < 100 | 1900 | < 100 | – | – | – | – | – | – |
| COc1ccc(-c2cc(-c3cc(OC)c(OC)c(OC)c3)on2)cc1OCCCCOc1cc2c(cc1OC)C(=O)N1CCC[C@H]1C=N2 | 150 | 140 | 150 | 100 | – | – | – | – | – | – |
| COc1cc2c(cc1O)N=C[C@@H]1CCCN1C2=O | 170 | 140 | 170 | – | 1.33 | – | – | – | 88.05 | 10.62 |
| COc1cc2c(cc1OCCCCCOc1c(OC)cc(-c3cc(-c4cc(OC)c(OC)c(OC)c4)on3)cc1OC)N=C[C@@H]1CCCN1C2=O | 160 | 140 | 160 | 100 | – | – | – | – | – | – |
| COc1ccc(-c2cc(-c3cc(OC)c(OC)c(OC)c3)on2)cc1OCCCCCOc1cc2c(cc1OC)C(=O)N1CCC[C@H]1C=N2 | 130 | 120 | 130 | < 100 | – | – | – | – | – | – |
| COc1cc(C2=NOC(c3cc(OC)c(OC)c(OC)c3)C2)ccc1O (centres undefined) | – | – | – | – | 1.82 | – | – | – | 82.59 | 15.59 |

Continued, in another order:

| GI50 (KB) [nM] | GI50 (A2780) [nM] | Structure (SMILES) | GI50 (SiHa) [nM] | GI50 (ZR-75-1) [nM] | Activity (A-375 [1]) [%] | Activity (A-375 [2]) | Activity (A-375 [3]) | Activity (A-375 [4]) | Activity (A-375 [5]) [%] | Activity (A-375 [6]) [%] |
| --- | --- | --- | --- | --- | --- | --- | --- | --- | --- | --- |
| 160 | 140 | COc1ccc(C2CC(c3cc(OC)c(OC)c(OC)c3)=NO2)cc1OCCCCCOc1cc2c(cc1OC)C(=O)N1CCC[C@H]1C=N2 (some centres undefined) | 160 | 120 | – | – | – | – | – | – |
| < 100 | < 100 | COc1cc(C2=NOC(c3cc(OC)c(OC)c(OC)c3)C2)ccc1OCCCCCOc1cc2c(cc1OC)C(=O)N1CCC[C@H]1C=N2 (some centres undefined) | < 100 | < 100 | 1.15 | Active | Active | Active | 92.45 | 6.4 |
| 180 | 150 | COc1cc2c(cc1OCCCCOc1c(OC)cc(C3CC(c4cc(OC)c(OC)c(OC)c4)=NO3)cc1OC)N=C[C@@H]1CCCN1C2=O (some centres undefined) | 170 | 150 | – | – | – | – | – | – |
| 180 | 150 | COc1cc2c(cc1OCCCCCOc1c(OC)cc(C3CC(c4cc(OC)c(OC)c(OC)c4)=NO3)cc1OC)N=C[C@@H]1CCCN1C2=O (some centres undefined) | 180 | 180 | – | – | – | – | – | – |
| 170 | 150 | COc1ccc(-c2cc(-c3cc(OC)c(OC)c(OC)c3)on2)cc1OCCCOc1cc2c(cc1OC)C(=O)N1CCC[C@H]1C=N2 | 150 | 130 | – | – | – | – | – | – |
| 160 | 150 | COc1ccc(C2CC(c3cc(OC)c(OC)c(OC)c3)=NO2)cc1OCCCOc1cc2c(cc1OC)C(=O)N1CCC[C@H]1C=N2 (some centres undefined) | 180 | 130 | – | – | – | – | – | – |

From ChEMBL document CHEMBL1240422, “Design, synthesis and biological evaluation of 3,5-diaryl-isoxazoline/isoxazole-pyrrolobenzodiazepine conjugates as potential anticancer agents” (2010)
